Source: ChEMBL document CHEMBL1649125, “Efficacy of the novel diamidine compound 2,5-Bis(4-amidinophenyl)- furan-bis-O-Methlylamidoxime (Pafuramidine, DB289) against Trypanosoma brucei rhodesiense infection in vervet monkeys after oral administration” (2009)
Calls of active or inactive are those of the source. No cut-off for these calls is given here.

Columns and labels:
[1] = system: Trypanosoma brucei rhodesiense; test: Antitrypanosomal activity against Trypanosoma brucei rhodesiense infected in vervet monkey 471 assessed as time to detect parasitemia at 10 mg/kg, po administered on day 14 post infection for 5 days; assay type: functional
[2] = system: Trypanosoma brucei rhodesiense; test: Antitrypanosomal activity against Trypanosoma brucei rhodesiense infected in vervet monkey assessed as change in packed cell volume at 1 mg/kg, po administered on day 7 post infection for 5 days; assay type: functional
Outline: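 Packed cell volume change is given as percent of the mean preinfection PCV in 3 monkeys. It was recorded at day 0 p.t., day 28 p.t. and end point, after 5 daily oral gavage doses starting day 7 p.i.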

[3] = system: Trypanosoma brucei rhodesiense; test: Antitrypanosomal activity against Trypanosoma brucei rhodesiense infected in vervet monkey 490 assessed as time to detect CSF parasitosis at 10 mg/kg, po administered on day 28 post infection for 10 days measured after 14 to 21 days by microscopy; assay type: functional
Outline: (§1)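 Trypanosomes and white cells in free-flowing CSF were counted by hemocytometer. Negative CSF was centrifuged and re-examined. Samples still negative were inoculated at 0.2 ml intraperitoneally into two mice each. Drug was given once daily by oral gavage: 5 days from day 7 p.i., or 10 days from day 28 p.i.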

[4] = system: Trypanosoma brucei rhodesiense; test: Antitrypanosomal activity against Trypanosoma brucei rhodesiense infected in vervet monkey assessed as body weight change at 3 mg/kg, po administered on day 7 post infection for 5 days measured on day 28 post treatment; assay type: functional
Outline: (§2)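 Body weight change is given as percent of the mean preinfection weight (n=3 per group). It was recorded at day 0 p.t., day 28 p.t. and end point. Oral gavage was once daily: 5 days from day 7 p.i., or 10 days from day 28 p.i.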

[5] = system: Trypanosoma brucei rhodesiense; test: Antimicrobial activity against Trypanosoma brucei rhodesiense infected in vervet monkeys assessed as cure from infection at 10 mg/kg, po administered on day 7 post infection for 5 days; assay type: functional, organism-based; set-up: dose 10 mg/kg
Outline: (§3)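 Vervet monkeys (n=3 per group), infected with T. b. rhodesiense KETRI 2537. Dosed by oral gavage with a suspension once daily for 5 consecutive days from day 7 p.i. Cure meant no trypanosomes over 180 days p.t. in blood (wet film, HCT) or CSF (hemocytometer, centrifugation), with mouse subinoculation of negative samples.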

[6] = system: Trypanosoma brucei rhodesiense; test: Antitrypanosomal activity against Trypanosoma brucei rhodesiense infected in vervet monkey 484 assessed as time to detect parasitemia at 1 mg/kg, po administered on day 7 post infection for 5 days; assay type: functional, organism-based; set-up: dose 1 mg/kg
Outline: (§4)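 Parasitemia was monitored from 3 days p.i. in ear-prick or inguinal venous blood. Methods were wet-film microscopy (detection limit 10^5 trypanosomes/ml) and hematocrit centrifugation technique (detection limit 10^3 trypanosomes/ml). Drug was given once daily by oral gavage: 5 days from day 7 p.i., or 10 days from day 28 p.i.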

[7] = system: Trypanosoma brucei rhodesiense; test: Antitrypanosomal activity against Trypanosoma brucei rhodesiense infected in vervet monkey 482 assessed as time to detect CSF parasitosis at 3 mg/kg, po administered on day 7 post infection for 5 days measured after 14 to 21 days by microscopy; assay type: functional; outline: as §1
[8] = system: Trypanosoma brucei rhodesiense; test: Antitrypanosomal activity against Trypanosoma brucei rhodesiense infected in vervet monkey 485 assessed as time to detect CSF parasitosis at 1 mg/kg, po administered on day 7 post infection for 5 days measured after 7 to 14 days; assay type: functional; outline: as §1
[9] = system: Trypanosoma brucei rhodesiense; test: Antitrypanosomal activity against Trypanosoma brucei rhodesiense infected in vervet monkey 520 assessed as time to detect CSF parasitosis at 10 mg/kg, po administered on day 28 post infection for 10 days measured after 14 to 21 days by microscopy; assay type: functional; outline: as §1
[10] = system: Trypanosoma brucei rhodesiense; test: Antitrypanosomal activity against Trypanosoma brucei rhodesiense infected in vervet monkey assessed as body weight change at 10 mg/kg, po administered on day 7 post infection for 5 days measured on day 28 post treatment; assay type: functional; outline: as §2
[11] = system: Trypanosoma brucei rhodesiense; test: Antitrypanosomal activity against Trypanosoma brucei rhodesiense infected in vervet monkey 471 assessed as time to detect CSF parasitosis at 10 mg/kg, po administered on day 14 post infection for 5 days measured after 7 to 14 days; assay type: functional, organism-based; set-up: dose 10 mg/kg
[12] = system: Trypanosoma brucei rhodesiense; test: Antitrypanosomal activity against Trypanosoma brucei rhodesiense infected in vervet monkey 483 assessed as time to detect parasitemia at 3 mg/kg, po administered on day 7 post infection for 5 days; assay type: functional; outline: as §4
[13] = system: Trypanosoma brucei rhodesiense; test: Antitrypanosomal activity against Trypanosoma brucei rhodesiense infected in vervet monkey assessed as change in packed cell volume at 10 mg/kg, po administered on day 14 post infection for 5 days measured on day 28 post treatment; assay type: functional
[14] = system: Trypanosoma brucei rhodesiense; test: Antitrypanosomal activity against Trypanosoma brucei rhodesiense infected in vervet monkey assessed as change in packed cell volume at 10 mg/kg, po administered on day 28 post infection for 10 days; assay type: functional
Outline: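 Three vervet monkeys were infected intravenously with T. b. rhodesiense KETRI 2537 and treated in late-stage disease. From day 28 p.i., a drug suspension was given by oral gavage once daily for 10 consecutive days. PCV was reported as % change from the mean preinfection value at day 0 p.t., day 28 p.t. and endpoint. Monitoring continued up to 180 days p.t.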

[15] = system: Trypanosoma brucei rhodesiense; test: Antitrypanosomal activity against Trypanosoma brucei rhodesiense infected in vervet monkey 471 assessed as time to detect CSF parasitosis at 10 mg/kg, po administered on day 14 post infection for 5 days measured after 14 to 21 days by microscopy; assay type: functional, organism-based; set-up: dose 10 mg/kg
[16] = system: Trypanosoma brucei rhodesiense; test: Antitrypanosomal activity against Trypanosoma brucei rhodesiense infected in vervet monkey 486 assessed as cure from infection at 10 mg/kg, po administered on day 7 post infection for 5 days; assay type: functional, organism-based; set-up: dose 10 mg/kg; outline: as §3
[17] = system: Trypanosoma brucei rhodesiense; test: Antitrypanosomal activity against Trypanosoma brucei rhodesiense infected in vervet monkey assessed as body weight change at 10 mg/kg, po administered on day 14 post infection for 5 days; assay type: functional
[18] = system: Trypanosoma brucei rhodesiense; test: Antitrypanosomal activity against Trypanosoma brucei rhodesiense infected in vervet monkey 468 assessed as cure from infection at 10 mg/kg, po administered on day 7 post infection for 5 days; assay type: functional, organism-based; set-up: dose 10 mg/kg; outline: as §3
[19] = system: Trypanosoma brucei rhodesiense; test: Antitrypanosomal activity against Trypanosoma brucei rhodesiense infected in vervet monkey assessed as change in packed cell volume at 10 mg/kg, po administered on day 14 post infection for 5 days; assay type: functional
[20] = system: Trypanosoma brucei rhodesiense; test: Antitrypanosomal activity against Trypanosoma brucei rhodesiense infected in vervet monkey 478 assessed as cure from infection at 10 mg/kg, po administered on day 14 post infection for 5 days
[21] = system: Trypanosoma brucei rhodesiense; test: Antitrypanosomal activity against Trypanosoma brucei rhodesiense infected in vervet monkey 485 assessed as time to detect parasitemia in wet films of blood at 1 mg/kg, po administered on day 7 post infection for 5 days by hematocrit centrifugation technique; assay type: functional; outline: as §4
[22] = system: Trypanosoma brucei rhodesiense; test: Antitrypanosomal activity against Trypanosoma brucei rhodesiense infected in vervet monkey assessed as body weight change at 1 mg/kg, po administered on day 7 post infection for 5 days measured on day 28 post treatment; assay type: functional; conditions: in the assay text read “day 1 post treatment” for “day 28 post treatment”; outline: as §2
[23] = system: Trypanosoma brucei rhodesiense; test: Antimicrobial activity against Trypanosoma brucei rhodesiense infected in vervet monkeys assessed as cure from infection at 3 mg/kg, po administered on day 7 post infection for 5 days; assay type: functional, organism-based; set-up: dose 3 mg/kg; outline: as §3
[24] = system: Trypanosoma brucei rhodesiense; test: Antitrypanosomal activity against Trypanosoma brucei rhodesiense infected in vervet monkey 520 assessed as time to detect CSF parasitosis at 10 mg/kg, po administered on day 28 post infection for 10 days measured after 7 to 14 days; assay type: functional; outline: as §1
[25] = system: Trypanosoma brucei rhodesiense; test: Antitrypanosomal activity against Trypanosoma brucei rhodesiense infected in vervet monkey 484 assessed as time to detect CSF parasitosis at 1 mg/kg, po administered on day 7 post infection for 5 days measured after 7 to 14 days; assay type: functional; outline: as §1

## CONC(=N)c1ccc(-c2ccc(-c3ccc(C(=N)NOC)cc3)o2)cc1 [PAFURAMIDINE]
[1]
  Time: 56 days
[2]
  Activity: -4.3%
[3]
  Time: 42 days
[4]
  Activity: -6.6%
[5]
  Activity: Active
[6]
  Time: inactive
[7]
  Time: 21 days
[8]
  Time: 14 days
[9]
  Time: 119 days
[10]
  Activity: 0%
[11]
  Time: inactive
[12]
  Time: 69 days
[13]
  Activity: -13.5%
[14]
  Activity: -41.3%
[15]
  Time: inactive
[16]
  Time: Active
[17]
  Activity: -4.2%
[18]
  Time: Active
[19]
  Activity: -25.8%
[20]
  Time: Active
[21]
  Time: 3 days
[22]
  Activity: -2.1%
[23]
  Activity: Active
[24]
  Time: 119 days
[25]
  Time: 7 days
